{"source": "ChEMBL document CHEMBL4619701", "about": "“Neutral analogs of the heat shock protein 70 (Hsp70) inhibitor, JG-98” (Bioorg Med Chem Lett, 2020)", "key": {"CWR22R [1]": {"system": "CWR22R", "test": "Antiproliferative activity against human 22Rv1 cells assessed as cell growth inhibition", "assay_type": "functional, cell-based"}, "PC-3 [2]": {"system": "PC-3", "test": "Antiproliferative activity against human PC3 cells assessed as cell growth inhibition", "assay_type": "functional, cell-based"}, "MCF7 [3]": {"system": "MCF7", "test": "Antiproliferative activity against human MCF7 cells assessed as cell growth inhibition", "assay_type": "functional, cell-based"}, "MCF7 [4]": {"system": "MCF7", "test": "Potency index, ratio of JG-98 IC50 to compound IC50 for human MCF7 cells", "assay_type": "functional"}, "CWR22R [5]": {"system": "CWR22R", "test": "Inhibition of HSP70 in human 22Rv1 cells assessed as reduction in c-Raf1 protein level at 0.3 to 5 uM measured after 24 hrs by Western blot analysis", "assay_type": "cell-based", "outline": "(§1)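 22Rv1 cells were treated for 24 h at the indicated concentrations, then lysed and analysed by western blot for the named protein. Blots are representative of at least two independent experiments. Quantifications are averages of at least two independent experiments, with error bars as S.E.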"}, "[6]": {"test": "Inhibition of HSP70 in human 22Rv1 cells assessed as induction of heat shock response by measuring HSP90 level at 0.3 to 5 uM measured after 24 hrs by Western blot analysis", "assay_type": "cell-based", "conditions": "cwr22r; call rule not given here", "outline": "as §1"}, "CWR22R [7]": {"system": "CWR22R", "test": "Inhibition of HSP70 in human 22Rv1 cells assessed as reduction in Akt-1 protein level at 0.3 to 5 uM measured after 24 hrs by Western blot analysis", "assay_type": "cell-based", "outline": "as §1"}, "CWR22R [8]": {"system": "CWR22R", "test": "Potency index, ratio of JG-98 IC50 to compound IC50 for human 22Rv1 cells", "assay_type": "functional"}, "CWR22R [9]": {"system": "CWR22R", "test": "Inhibition of HSP70 in human 22Rv1 cells assessed as reduction in CDK4 protein level at 0.3 to 5 uM measured after 24 hrs by Western blot analysis", "assay_type": "cell-based", "outline": "as §1"}, "CWR22R [10]": {"system": "CWR22R", "test": "Inhibition of HSP70 in human 22Rv1 cells assessed as reduction in HuR protein level at 0.3 to 5 uM measured after 24 hrs by Western blot analysis", "assay_type": "cell-based", "outline": "as §1"}, "PC-3 [11]": {"system": "PC-3", "test": "Potency index, ratio of JG-98 IC50 to compound IC50 for human PC3 cells", "assay_type": "functional"}, "[12]": {"test": "Inhibition of HSP70 in human 22Rv1 cells assessed as induction of heat shock response by measuring HSP72 level measured after 24 hrs by Western blot analysis", "assay_type": "cell-based", "conditions": "cwr22r", "outline": "as §1"}}, "data": [{"compound": "CCn1c(=O)/c(=C2\\Sc3ccccc3N2C)s/c1=C\\c1ccncc1Nc1ccccc1Cl", "values": [{"measurement": "IC50", "setting": "CWR22R [1]", "value": 460, "unit": "nM"}, {"measurement": "IC50", "setting": "PC-3 [2]", "value": 780, "unit": "nM"}, {"measurement": "IC50", "setting": "MCF7 [3]", "value": 750, "unit": "nM"}]}, {"compound": "CCn1c(=O)/c(=C2\\Sc3cc(F)ccc3N2C)s/c1=C\\c1ccncc1Nc1ccccc1F", "values": [{"measurement": "IC50", "setting": "CWR22R [1]", "value": 150, "unit": "nM"}, {"measurement": "IC50", "setting": "PC-3 [2]", "value": 260, "unit": "nM"}, {"measurement": "IC50", "setting": "MCF7 [3]", "value": 230, "unit": "nM"}]}, {"compound": "CCn1c(=O)/c(=C2\\Sc3ccccc3N2C)s/c1=C\\c1ccncc1Nc1ccccc1C", "values": [{"measurement": "IC50", "setting": "CWR22R [1]", "value": 470, "unit": "nM"}, {"measurement": "IC50", "setting": "PC-3 [2]", "value": 1200, "unit": "nM"}, {"measurement": "IC50", "setting": "MCF7 [3]", "value": 990, "unit": "nM"}]}, {"compound": "CCn1c(=O)/c(=C2\\Sc3ccc(C)cc3N2C)s/c1=C\\c1ccncc1Nc1ccccc1C", "values": [{"measurement": "IC50", "setting": "CWR22R [1]", "value": 480, "unit": "nM"}, {"measurement": "IC50", "setting": "PC-3 [2]", "value": 330, "unit": "nM"}, {"measurement": "IC50", "setting": "MCF7 [3]", "value": 400, "unit": "nM"}]}, {"compound": "CCn1c(=O)/c(=C2\\Sc3cc(F)ccc3N2C)s/c1=C\\c1ccncc1Nc1ccccc1Cl", "values": [{"measurement": "IC50", "setting": "CWR22R [1]", "value": 490, "unit": "nM"}, {"measurement": "IC50", "setting": "PC-3 [2]", "value": 1200, "unit": "nM"}, {"measurement": "IC50", "setting": "MCF7 [3]", "value": 1300, "unit": "nM"}]}, {"compound": "c1ccc(Nc2nc(-c3nc4ccccc4s3)cs2)cc1", "values": [{"measurement": "IC50", "setting": "CWR22R [1]", "value": 6900, "unit": "nM"}, {"measurement": "IC50", "setting": "PC-3 [2]", "value": 5500, "unit": "nM"}, {"measurement": "IC50", "setting": "MCF7 [3]", "value": 7600, "unit": "nM"}]}, {"compound": "COc1ccc(Cl)c(Nc2cccc(-c3nc4ccccc4s3)c2)c1", "values": [{"measurement": "IC50", "setting": "CWR22R [1]", "value": 2100, "unit": "nM"}, {"measurement": "IC50", "setting": "PC-3 [2]", "value": 2200, "unit": "nM"}, {"measurement": "IC50", "setting": "MCF7 [3]", "value": 710, "unit": "nM"}]}, {"compound": "CCn1c(=O)/c(=C2\\Sc3ccc(C)cc3N2C)s/c1=C\\c1ccncc1Nc1ccccc1Cl", "values": [{"measurement": "IC50", "setting": "CWR22R [1]", "value": 350, "unit": "nM"}, {"measurement": "IC50", "setting": "PC-3 [2]", "value": 500, "unit": "nM"}, {"measurement": "IC50", "setting": "MCF7 [3]", "value": 650, "unit": "nM"}]}, {"compound": "CCc1ccc2c(c1)S/C(=c1/s/c(=C\\c3ccncc3Nc3ccccc3F)n(CC)c1=O)N2C", "values": [{"measurement": "IC50", "setting": "CWR22R [1]", "value": 1200, "unit": "nM"}, {"measurement": "IC50", "setting": "PC-3 [2]", "value": 2200, "unit": "nM"}, {"measurement": "IC50", "setting": "MCF7 [3]", "value": 1200, "unit": "nM"}]}, {"compound": "CCn1c(=O)/c(=C2\\Sc3ccc(OC)cc3N2C)s/c1=C\\c1ccncc1Nc1ccccc1F", "values": [{"measurement": "IC50", "setting": "CWR22R [1]", "value": 190, "unit": "nM"}, {"measurement": "IC50", "setting": "PC-3 [2]", "value": 100, "unit": "nM"}, {"measurement": "IC50", "setting": "MCF7 [3]", "value": 130, "unit": "nM"}]}, {"compound": "CCn1c(=O)/c(=C2\\Sc3ccccc3N2C)s/c1=C\\c1ccncc1Nc1cc(C)ccc1C", "values": [{"measurement": "IC50", "setting": "CWR22R [1]", "value": 1800, "unit": "nM"}, {"measurement": "IC50", "setting": "PC-3 [2]", "value": 2000, "unit": "nM"}, {"measurement": "IC50", "setting": "MCF7 [3]", "value": 1700, "unit": "nM"}]}, {"compound": "CCn1c(=O)/c(=C2\\Sc3ccc(C)cc3N2C)s/c1=C\\c1ccncc1Nc1ccccc1F", "values": [{"measurement": "Ratio IC50", "setting": "MCF7 [4]", "value": "7 - 10"}, {"measurement": "inhibition", "setting": "CWR22R [5]", "value": 50, "unit": "%"}, {"measurement": "IC50", "setting": "CWR22R [1]", "value": 150, "unit": "nM"}, {"measurement": "inhibition (INH)", "setting": "[6]", "value": "Not Active"}, {"measurement": "IC50", "setting": "PC-3 [2]", "value": 70, "unit": "nM"}, {"measurement": "IC50", "setting": "MCF7 [3]", "value": 100, "unit": "nM"}, {"measurement": "inhibition", "setting": "CWR22R [7]", "value": 50, "unit": "%"}, {"measurement": "Ratio IC50", "setting": "CWR22R [8]", "value": "7 - 10"}, {"measurement": "inhibition", "setting": "CWR22R [9]", "value": 50, "unit": "%"}, {"measurement": "inhibition", "setting": "CWR22R [10]", "value": 50, "unit": "%"}, {"measurement": "Ratio IC50", "setting": "PC-3 [11]", "value": "7 - 10"}, {"measurement": "inhibition (INH)", "setting": "[12]", "value": "Not Active"}]}, {"compound": "CCn1c(=O)/c(=C2\\Sc3cc(F)ccc3N2C)s/c1=C\\c1ccncc1Nc1ccccc1C", "values": [{"measurement": "IC50", "setting": "CWR22R [1]", "value": 2300, "unit": "nM"}, {"measurement": "IC50", "setting": "PC-3 [2]", "value": 2300, "unit": "nM"}, {"measurement": "IC50", "setting": "MCF7 [3]", "value": 1300, "unit": "nM"}]}, {"compound": "CCn1c(=O)/c(=C2\\Sc3ccccc3N2C)s/c1=C\\c1ccncc1Nc1ccccc1F", "values": [{"measurement": "IC50", "setting": "CWR22R [1]", "value": 300, "unit": "nM"}, {"measurement": "IC50", "setting": "PC-3 [2]", "value": 360, "unit": "nM"}, {"measurement": "IC50", "setting": "MCF7 [3]", "value": 330, "unit": "nM"}]}, {"compound": "CCn1c(=O)/c(=C2\\Sc3ccccc3N2C)s/c1=C\\c1ccncc1Nc1cc(F)ccc1F", "values": [{"measurement": "IC50", "setting": "CWR22R [1]", "value": 1100, "unit": "nM"}, {"measurement": "IC50", "setting": "PC-3 [2]", "value": 1200, "unit": "nM"}, {"measurement": "IC50", "setting": "MCF7 [3]", "value": 1500, "unit": "nM"}]}, {"compound": "c1ccc(Nc2nc(-c3nc4ccccc4s3)cs2)nc1", "values": [{"measurement": "IC50", "setting": "CWR22R [1]", "value": 3200, "unit": "nM"}, {"measurement": "IC50", "setting": "PC-3 [2]", "value": 6700, "unit": "nM"}, {"measurement": "IC50", "setting": "MCF7 [3]", "value": 3600, "unit": "nM"}]}, {"compound": "CCn1c(=O)/c(=C2\\Sc3ccc(OC)cc3N2C)s/c1=C\\c1ccncc1Nc1ccccc1C", "values": [{"measurement": "IC50", "setting": "CWR22R [1]", "value": 410, "unit": "nM"}, {"measurement": "IC50", "setting": "PC-3 [2]", "value": 370, "unit": "nM"}, {"measurement": "IC50", "setting": "MCF7 [3]", "value": 420, "unit": "nM"}]}, {"compound": "CCn1c(=O)/c(=C2\\Sc3ccc(OC)cc3N2C)s/c1=C\\c1ccncc1Nc1ccccc1Cl", "values": [{"measurement": "IC50", "setting": "CWR22R [1]", "value": 500, "unit": "nM"}, {"measurement": "IC50", "setting": "PC-3 [2]", "value": 760, "unit": "nM"}, {"measurement": "IC50", "setting": "MCF7 [3]", "value": 710, "unit": "nM"}]}, {"compound": "c1ccc(Nc2cccc(-c3nc4ccccc4s3)c2)nc1", "values": [{"measurement": "IC50", "setting": "CWR22R [1]", "value": 13000, "unit": "nM"}, {"measurement": "IC50", "setting": "PC-3 [2]", "value": 4800, "unit": "nM"}, {"measurement": "IC50", "setting": "MCF7 [3]", "value": 13000, "unit": "nM"}]}]}
